According to ChEMBL document CHEMBL3124843, “Synthesis, cytostatic, antimicrobial, and anti-HCV activity of 6-substituted 7-(het)aryl-7-deazapurine ribonucleosides” (J Med Chem, 2014):
Calls of active or inactive are those of the source. No rule for the calls is given here.

Columns and labels:
[1] = Cytotoxicity against human HuH7 cells infected with Hepatitis C virus subtype 2a; format: cell-based, Huh-7
Hepatitis C virus [2] = experiment: Antiviral activity against Hepatitis C virus subtype 2a infected in human HuH7 cells; format: functional, organism-based, Hepacivirus hominis; conditions: genotype 2a, Huh-7
[3] = Cytotoxicity against human HuH7 cells infected with Hepatitis C virus subtype 1b; format: cell-based, Huh-7
Hepatitis C virus [4] = experiment: Antiviral activity against Hepatitis C virus subtype 1b infected in human HuH7 cells; format: functional, organism-based, Hepacivirus hominis; conditions: genotype 1b, Huh-7
Candida tropicalis = experiment: Antifungal activity against Candida tropicalis after 48 hrs; format: functional, organism-based
Pichia kudriavzevii = experiment: Antifungal activity against Candida crusei after 48 hrs; format: functional, organism-based
Candida parapsilosis = experiment: Antifungal activity against Candida parapsilosis after 48 hrs; format: functional, organism-based
Candida albicans = experiment: Antifungal activity against Candida albicans after 48 hrs; format: functional, organism-based
Pseudomonas aeruginosa [5] = experiment: Antibacterial activity against multi-resistant Pseudomonas aeruginosa A/16575 after 24 hrs; format: functional, organism-based
Escherichia coli [6] = experiment: Antibacterial activity against multi-resistant Escherichia coli C/16702 after 24 hrs; format: functional, organism-based
[7] = test system: Staphylococcus haemolyticus; experiment: Antibacterial activity against methicillin-resistant Staphylococcus haemolyticus A/16568 after 24 hrs; format: functional, organism-based
Staphylococcus aureus [8] = experiment: Antibacterial activity against methicillin-resistant Staphylococcus aureus MRSA 4591 after 24 hrs; format: functional, organism-based
Pseudomonas aeruginosa [9] = experiment: Antibacterial activity against Pseudomonas aeruginosa CCM 3955 after 24 hrs; format: functional, organism-based
Escherichia coli [10] = experiment: Antibacterial activity against Escherichia coli CCM 3954 after 24 hrs; format: functional, organism-based
Staphylococcus aureus [11] = experiment: Antibacterial activity against Staphylococcus aureus CCM 3953 after 24 hrs; format: functional, organism-based
Enterococcus faecalis = experiment: Antibacterial activity against Enterococcus faecalis CCM 4224 after 24 hrs; format: functional, organism-based
[12] = Antiproliferative activity against human HeLaS3 cells after 72 hrs by XTT assay; format: functional, cell-based; conditions: HeLa S3, 72 h
In short: (§1)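 Antiproliferative test on HL-60 promyelocytic leukemia and HeLa S3 cervical carcinoma cells growing in liquid suspension.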

HL-60 = experiment: Antiproliferative activity against human HL60 cells after 72 hrs by XTT assay; format: functional, cell-based; conditions: HL-60, 72 h; in short: as §1
HepG2 = experiment: Antiproliferative activity against human HepG2 cells after 72 hrs by XTT assay; format: functional, cell-based; conditions: HepG2, 72 h
MRC5 = experiment: Cytostatic activity against human MRC5 cells after 72 hrs by MTT assay; format: ADME, cell-based; conditions: MRC5, 72 h
In short: (§2)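 IC50 is the concentration that cuts cell growth by 50%, read by quantitative metabolic MTT staining after a 3-day treatment. The resistant sublines were made by raising the concentration of the cytotoxic drug step by step. CEM-DNR-bulk (daunorubicin-selected) stably overexpresses mrp-1. K562-TAX (paclitaxel-selected) expresses only mdr-1. HCT116p53−/− carries null p53 alleles. BJ and MRC-5 are nonmalignant fibroblasts.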

BJ = experiment: Cytostatic activity against human BJ cells after 72 hrs by MTT assay; format: ADME, cell-based; in short: as §2
HCT-116 [13] = experiment: Cytostatic activity against p53-deficient human HCT116 cells after 72 hrs by MTT assay; format: functional, cell-based; conditions: HCT-116, 72 h; in short: as §2
HCT-116 [14] = experiment: Cytostatic activity against human HCT116 cells after 72 hrs by MTT assay; format: functional, cell-based; conditions: HCT-116, 72 h; in short: as §2
A549 = experiment: Cytostatic activity against human A549 cells after 72 hrs by MTT assay; format: functional, cell-based; conditions: A549, 72 h; in short: as §2
K562 [15] = experiment: Cytostatic activity against paclitaxel-resistant human K562 cells after 72 hrs by MTT assay; format: functional, cell-based; conditions: K562, 72 h; in short: as §2
K562 [16] = experiment: Cytostatic activity against human K562 cells after 72 hrs by MTT assay; format: functional, cell-based; conditions: K562, 72 h; in short: as §2
[17] = Cytostatic activity against human CEM-DNR-bulk cells after 72 hrs by MTT assay; format: functional, cell-based; in short: as §2
CCRF-CEM = experiment: Cytostatic activity against human CCRF-CEM cells after 72 hrs by MTT assay; format: functional, cell-based; in short: as §2

SMILES | CC50 [1] [µM] | EC50 (Hepatitis C virus [2]) [µM] | CC50 [3] [µM] | EC50 (Hepatitis C virus [4]) [µM] | Activity (Candida tropicalis) | Activity (Pichia kudriavzevii) | Activity (Candida parapsilosis) | Activity (Candida albicans) | Activity (Pseudomonas aeruginosa [5]) | Activity (Escherichia coli [6]) | Activity [7] | Activity (Staphylococcus aureus [8]) | Activity (Pseudomonas aeruginosa [9]) | Activity (Escherichia coli [10]) | Activity (Staphylococcus aureus [11]) | Activity (Enterococcus faecalis) | IC50 [12] [µM] | IC50 (HL-60) [µM] | IC50 (HepG2) [µM] | IC50 (MRC5) [µM] | also measured
C#Cc1cn([C@@H]2O[C@H](CO)[C@@H](O)[C@H]2O)c2ncnc(NC)c12 | > 44 | > 44 | > 44 | 0.35 | inactive | inactive | inactive | inactive | inactive | inactive | inactive | inactive | inactive | inactive | inactive | inactive | > 20 | 9.06 | > 15 | > 100 | IC50 (BJ): 86 µM; IC50 (HCT-116 [13]): > 20 µM; IC50 (HCT-116 [14]): > 20 µM; IC50 (A549): > 20 µM; IC50 (K562 [15]): 1.38 µM; IC50 (K562 [16]): > 20 µM; IC50 [17]: 18.5 µM; IC50 (CCRF-CEM): > 20 µM
Cc1ncnc2c1c(I)cn2[C@@H]1O[C@H](CO)[C@@H](O)[C@H]1O | 13.8 | 8.75 | 20.9 | 2.16 | inactive | inactive | inactive | inactive | inactive | inactive | inactive | inactive | inactive | inactive | inactive | inactive | 4.08 | 2.65 | 3.46 | 13.3 | IC50 (BJ): > 100 µM; IC50 (HCT-116 [13]): 7.57 µM; IC50 (HCT-116 [14]): 4.72 µM; IC50 (A549): 12.2 µM; IC50 (K562 [15]): > 20 µM; IC50 (K562 [16]): 17.8 µM; IC50 [17]: 12.6 µM; IC50 (CCRF-CEM): 5.48 µM
Cc1ncnc2c1ccn2[C@@H]1O[C@H](CO)[C@@H](O)[C@H]1O | 0.12 | 0.02 | 0.23 | 0.02 | inactive | inactive | inactive | inactive | inactive | inactive | inactive | inactive | inactive | inactive | inactive | inactive | 0.02 | 0.02 | 0.06 | 0.09 | IC50 (BJ): 0.07 µM; IC50 (HCT-116 [13]): 0.06 µM; IC50 (HCT-116 [14]): 0.03 µM; IC50 (A549): 0.03 µM; IC50 (K562 [15]): 0.05 µM; IC50 (K562 [16]): 0.01 µM; IC50 [17]: 0.05 µM; IC50 (CCRF-CEM): 0.01 µM
